In ChEMBL document CHEMBL4732121, “Imidazo[1,2-a]quinoxalines for melanoma treatment with original mechanism of action” (Eur J Med Chem, 2021):

System: A-375
Assay: Antiproliferative activity against human A-375 cells assessed as reduction in cell viability measured after 96 hrs by MTT assay
Assay type: functional, cell-based
Summary of the method: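 A375 cells in RPMI-1640 with 10% heat-inactivated FBS, 2 mM L-glutamine and antibiotics, 37°C, 5% CO₂. Seeded at 5000 cells/well and attached overnight, then exposed to 10⁻⁵–3.2.10⁻⁹ M in 0.15% DMSO/medium for 96 h. MTT at 0.5 mg/ml final for 4 h, formazan dissolved in 10% SDS/0.01 M HCl, OD 570 nm. At least three experiments in triplicate; IC50 from sigmoidal dose–response curves.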

## Nc1nccn2c(-c3ccc(O)c(O)c3)cnc12
Homo sapiens, A-375, 96 h
  IC50: > 10000 nM

## COc1ccc(-c2cnc3c(NCCCNC(=O)OC(C)(C)C)nc4ccccc4n23)cc1OC
Homo sapiens, A-375, 96 h
  IC50: > 10000 nM

## NCCNc1nc2ccccc2n2c(-c3ccc(O)c(O)c3)cnc12
a-375
  IC50: 1700 nM

## CN(C)c1nc2ccccc2n2c(-c3ccc(O)c(O)c3)cnc12
Homo sapiens, A-375, 96 h
  IC50: 30 nM

## COc1ccc(-c2cnc3c(N)nccn23)cc1OC
Homo sapiens, A-375, 96 h
  IC50: > 10000 nM

## Nc1nc2ccccc2n2c(-c3ccc(O)c(O)c3)cnc12
Homo sapiens, A-375, 96 h
  IC50: 60 nM

## CNc1nc2ccccc2n2ccnc12
Homo sapiens, A-375, 96 h
  IC50: > 10000 nM
